From ChEMBL document CHEMBL4613285 (ACS Med Chem Lett, 2020)
pEC50, pIC50: −log10 of the molar value. Activity calls are given as the source filed them. No cut-off for these calls is given here.

Experiments:
[1] = Ratio of drug level in brain to plasma in C57BL/6 mouse at 3 mg/kg, iv measured after 8 mins by LC-MS/MS analysis; details: brain and plasma
MDR1 [2] = test: Efflux ratio of apparent permeability from basolateral to apical over apical to basolateral side in MDCK-MDR1 cells incubated for 2 hrs by LC-MS/MS analysis; details: dog
[3] = Metabolic stability in mouse plasma assessed as half life; assay type: ADME, cell-free
[4] = Metabolic stability in mouse liver microsomes assessed as half life; assay type: ADME, Microsome
[5] = Half life in CD-1 mouse at 3 mg/kg, iv; assay type: ADME, organism-based; details: in vivo
[6] = Initial plasma concentration in CD-1 mouse at 3 mg/kg, iv measured at 0 mins; assay type: ADME, organism-based
In short: (§1)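 Plasma PK in male CD1 mice (n=3, mean) after 3 mg/kg IV; vehicle 5% DMSO in 10% HP-β-CD in saline, pH adjusted with HCl; C0, C1h and Vss derived from plasma profile.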

[7] = Plasma concentration in CD-1 mouse at 3 mg/kg, iv measured at 1 hr; assay type: ADME, organism-based; in short: as §1
[8] = AUC in CD-1 mouse at 3 mg/kg, iv; assay type: ADME, organism-based; details: in vivo
[9] = Volume of distribution at steady state in CD-1 mouse at 3 mg/kg, iv; assay type: ADME, organism-based; details: in vivo; in short: as §1
[10] = Half life in CD-1 mouse at 30 mg/kg, po; assay type: ADME, organism-based; details: in vivo
[11] = Initial plasma concentration in CD-1 mouse at 30 mg/kg, po measured at 0 mins; assay type: ADME, organism-based; details: read-out: C0
In short: (§2)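 Plasma PK in male CD1 mice (n=3, mean) after 30 mg/kg oral dosing; formulation 5% DMSO in 10% HP-β-CD in saline, pH adjusted with HCl; C0 and C1h from plasma profile.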

[12] = Plasma concentration in CD-1 mouse at 30 mg/kg, po measured at 1 hr; assay type: ADME, organism-based; in short: as §2
[13] = AUC in CD-1 mouse at 30 mg/kg, po; assay type: ADME, organism-based; details: in vivo
[14] = Oral bioavailability in CD-1 mouse at 30 mg/kg; assay type: ADME, organism-based; details: in vivo
[15] = Protein binding in mouse plasma; assay type: ADME, cell-free; details: read-out: PPB (converted)
[16] = Protein binding in mouse plasma assessed as unbound fraction measured at initial point; assay type: ADME, cell-free
In short: (§3)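 Unbound plasma level derived from total concentrations predicted for 10 mg/kg IP using IV PK data, corrected by measured mouse plasma protein binding; given at initial point and 1 h.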

[17] = Protein binding in mouse plasma assessed as unbound fraction measured at 1 hr; assay type: ADME, cell-free; in short: as §3
[18] = molecular target: T1, Protein deacetylase HDAC6 (Mus musculus, UniProt Q9Z2V5); test: Inhibition of HDAC6 in mouse N2A cells assessed as increase in alpha tubulin acetylation; assay type: cell-based
T1 sequence (Q9Z2V5 whole entry): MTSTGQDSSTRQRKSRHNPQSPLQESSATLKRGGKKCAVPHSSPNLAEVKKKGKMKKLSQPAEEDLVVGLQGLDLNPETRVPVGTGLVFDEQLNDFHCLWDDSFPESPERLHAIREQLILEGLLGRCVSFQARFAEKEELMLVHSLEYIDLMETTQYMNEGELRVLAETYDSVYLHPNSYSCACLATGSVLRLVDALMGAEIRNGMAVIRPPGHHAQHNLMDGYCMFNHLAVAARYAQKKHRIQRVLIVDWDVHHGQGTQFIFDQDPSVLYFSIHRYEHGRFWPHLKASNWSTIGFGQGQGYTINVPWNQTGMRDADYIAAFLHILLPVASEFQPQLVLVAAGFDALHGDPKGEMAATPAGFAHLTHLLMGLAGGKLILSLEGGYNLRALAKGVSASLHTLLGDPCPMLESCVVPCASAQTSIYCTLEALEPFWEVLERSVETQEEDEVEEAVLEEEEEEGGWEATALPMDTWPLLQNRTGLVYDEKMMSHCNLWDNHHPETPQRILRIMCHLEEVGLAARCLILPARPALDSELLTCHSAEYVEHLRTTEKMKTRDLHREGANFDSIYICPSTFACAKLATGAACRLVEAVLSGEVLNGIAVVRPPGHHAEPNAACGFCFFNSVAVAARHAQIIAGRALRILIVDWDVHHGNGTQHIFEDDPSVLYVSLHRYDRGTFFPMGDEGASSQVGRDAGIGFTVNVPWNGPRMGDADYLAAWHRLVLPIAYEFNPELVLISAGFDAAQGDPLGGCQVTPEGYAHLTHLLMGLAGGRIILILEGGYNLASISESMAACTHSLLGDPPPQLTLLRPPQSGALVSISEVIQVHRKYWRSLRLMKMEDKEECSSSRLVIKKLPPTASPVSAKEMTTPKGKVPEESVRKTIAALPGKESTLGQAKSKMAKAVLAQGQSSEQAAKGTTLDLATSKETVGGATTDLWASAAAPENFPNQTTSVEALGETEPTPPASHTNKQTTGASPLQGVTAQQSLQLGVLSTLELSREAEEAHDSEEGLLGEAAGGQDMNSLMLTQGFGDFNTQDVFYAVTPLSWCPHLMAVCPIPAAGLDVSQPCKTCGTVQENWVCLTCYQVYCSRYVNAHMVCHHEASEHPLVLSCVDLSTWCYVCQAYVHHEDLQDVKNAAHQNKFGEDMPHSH
In short: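 N2a cells; α-tubulin acetylation read out; 10-dose EC50 mode, singlet, 3-fold serial dilutions from 100 μM top concentration.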

Histone deacetylase 1 = Histone deacetylase 1 (Mus musculus, UniProt O09106); test: Inhibition of HDAC1 in mouse N2A cells; assay type: cell-based
[19] = molecular target: T1, Protein deacetylase HDAC6; test: Inhibition of HDAC6 in mouse N2A cells; assay type: cell-based
MDR1 [20] = test: Efflux ratio of permeability in MDCK-MDR1 cells; assay type: ADME, cell-based, Canis lupus familiaris; details: dog
[21] = Drug concentration in CD-1 mouse brain at 3 mg/kg, iv measured at 8 mins; assay type: ADME, organism-based; details: read-out: Ct
In short: (§4)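 Male CD1 mice (n=2) dosed IV at 3 mg/kg; brain and plasma sampled at 8 and 60 min; values reported as mean ± standard error.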

[22] = Drug concentration in CD-1 mouse brain at 3 mg/kg, iv measured at 60 mins; assay type: ADME, organism-based; details: read-out: Ct; in short: as §4
[23] = Drug concentration in CD-1 mouse plasma at 3 mg/kg, iv measured at 8 mins; assay type: ADME, organism-based; in short: as §4
[24] = Drug concentration in CD-1 mouse plasma at 3 mg/kg, iv measured at 60 mins; assay type: ADME, organism-based; in short: as §4
[25] = Ratio of drug level in brain to plasma in CD-1 mouse at 3 mg/kg, iv measured after 8 mins; assay type: ADME, organism-based; details: brain and plasma, read-out: BPR; in short: as §4
[26] = Ratio of drug level in brain to plasma in CD-1 mouse at 3 mg/kg, iv measured after 60 mins; assay type: ADME, organism-based; details: brain and plasma, read-out: BPR; in short: as §4
[27] = Protein binding in mouse brain homogenate; assay type: ADME, tissue-based; details: read-out: PB (converted)
[28] = Free drug concentration in mouse brain at 25 mg/kg measured at 8 mins; assay type: ADME, organism-based; details: in vivo
In short: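 Free brain exposure calculated for 25 mg/kg from brain PK at 8 min and brain homogenate binding.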

[29] = Metabolic stability in mouse Hepatocyte assessed as half life; assay type: ADME, cell-based; details: hepatocytes
Mus musculus = species on record: Mus musculus; test: Selectivity index, ratio of IC50 for HDAC1 in mouse N2A cells to IC50 for HDAC6 in mouse N2A cells; assay type: cell-based
[30] = molecular target: T2, Protein deacetylase HDAC6 (Mus musculus) (UniProt Q9Z2V5); test: In vivo inhibition of HDAC6 in C57BL/6 mouse cortex assessed as increase in alpha tubulin acetylation at 20 mg/kg, ip administered bid with interval of 4 hrs and measured after 1.5 hrs of last dosage by Western blot analysis; assay type: functional, organism-based
T2 sequence (whole entry): T1 sequence (Q9Z2V5 whole entry)
In short: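 Adult male C57BL/6 mice got two IP injections of 20 mg/kg, 4 h apart, and were killed 1.5 h after the second. Cortical homogenates were Western blotted (n = 3–4 per group) for acetylated α-tubulin/total tubulin densitometric ratio, normalized to vehicle-treated baseline (100%). Mean and standard deviation are reported; significance versus vehicle at p < 0.05 or p < 0.01.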

Chain of Histone deacetylase 1 (O09106 whole entry): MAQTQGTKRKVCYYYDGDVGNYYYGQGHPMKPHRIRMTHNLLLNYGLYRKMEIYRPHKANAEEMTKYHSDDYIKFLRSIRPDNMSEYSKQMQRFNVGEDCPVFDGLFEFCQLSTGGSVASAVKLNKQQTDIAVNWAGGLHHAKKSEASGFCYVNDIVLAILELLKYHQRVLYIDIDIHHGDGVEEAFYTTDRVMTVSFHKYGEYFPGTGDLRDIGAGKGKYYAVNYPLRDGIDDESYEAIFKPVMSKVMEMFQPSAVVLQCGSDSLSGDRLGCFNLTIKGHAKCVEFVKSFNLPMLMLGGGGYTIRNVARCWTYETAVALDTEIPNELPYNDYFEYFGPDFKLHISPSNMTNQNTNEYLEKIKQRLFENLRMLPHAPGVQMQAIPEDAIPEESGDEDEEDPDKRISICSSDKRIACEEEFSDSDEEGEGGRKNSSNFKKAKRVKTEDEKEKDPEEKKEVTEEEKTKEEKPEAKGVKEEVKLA

`CN1CCc2c(c3ccccc3n2Cc2ccc(C(=O)NO)cc2)C1` [TUBASTATIN A] gave a Kp at 8 min [1] of 0.15, an efflux ratio at 2 h (MDR1 [2]) of 9.83 and a half-life [3] of 30 min. For the same compound, the half-life [4] was greater than 60 min, the t1/2 [5] was 21 min and the C0 at 0 h [6] was 1240 ng/mL. It also gave a concentration at 1 h [7] of 29.7 ng/mL, an AUC [8] of 227 ng·h/mL and a Vdss [9] of 4.14 L/kg. For the same compound, the half-life [10] was 51.6 min, the concentration at 0 h [11] was 135 ng/mL and the concentration at 1 h [12] was 41.9 ng/mL. The AUC [13] was 134 ng·h/mL, the bioavailability [14] was 5.9% and the fraction unbound [15] was 0.34. For the same compound, the “C0(unbound)” value [16] was 3770 nM, the “Cp(f)” value [17] was 90 nM and the pEC50 [18] was 6.84. The pIC50 (Histone deacetylase 1) was 5.09, the pIC50 [19] was 8.36 and the efflux ratio (MDR1 [20]) was 9.83. The concentration at 8 min [21] was 40.5 ng/g, the concentration at 1 h [22] was 17.5 ng/g and the concentration at 8 min [23] was 274 ng/mL. It also gave a concentration at 1 h [24] of 20.3 ng/mL, a Kp at 8 min [25] of 0.15 and a Kp at 1 h [26] of 0.86. The fraction unbound [27] was 0.094, the “Drug uptake(free)” value [28] was 0.1 µM and the half-life [29] was greater than 60 min.
For `O=C(NO)c1ccc(Cn2cccn2)cc1`, the pEC50 [18] was 6.03, the pIC50 (Histone deacetylase 1) was 5.16 and the pIC50 [19] was 7.34. For the same compound, the Ratio IC50 (Mus musculus) was 150, the efflux ratio (MDR1 [20]) was 0.51 and the concentration at 8 min [21] was 354 ng/g. For the same compound, the concentration at 1 h [22] was 30.5 ng/g, the concentration at 8 min [23] was 345 ng/mL and the concentration at 1 h [24] was 6 ng/mL. The Kp at 8 min [25] was 1.03, the Kp at 1 h [26] was 5.08 and the Activity [30] was “Active”.
`O=C(NO)c1ccc(CN2CCc3ccc(F)cc32)cc1` showed a pEC50 [18] of 6.60, a pIC50 (Histone deacetylase 1) of 5.26 and a pIC50 [19] of 8.01. For the same compound, the Ratio IC50 (Mus musculus) was 571, the efflux ratio (MDR1 [20]) was 1.05 and the concentration at 8 min [21] was 944 ng/g. For the same compound, the concentration at 1 h [22] was 7.6 ng/g, the concentration at 8 min [23] was 152 ng/mL and the concentration at 1 h [24] was 0.8 ng/mL. For the same compound, the Kp at 8 min [25] was 6.21, the Kp at 1 h [26] was 9.5 and the Activity [30] was “Active”.
